{"source": "ChEMBL document CHEMBL2346664", "about": "“Synthesis, characterization and in vitro anticancer evaluation of novel 1,2,4-triazolin-3-one derivatives” (2013)", "type_in_all_cases": "functional", "key": {"SF-268": {"tested_on": "SF-268", "assay": "Growth inhibition of human SF268 cells assessed as cell growth at 10 '-5 M after 48 hrs by sulforhodamine B assay", "settings": "SF-268, 48 h, read-out: Activity"}, "HCT-15": {"tested_on": "HCT-15", "assay": "Growth inhibition of human HCT15 cells assessed as cell growth at 10 '-5 M after 48 hrs by sulforhodamine B assay", "settings": "HCT-15, 48 h, read-out: Activity"}, "SR [1]": {"tested_on": "SR", "assay": "Growth inhibition of human SR cells assessed as cell growth at 10 '-5 M after 48 hrs by sulforhodamine B assay", "settings": "read-out: Activity"}, "K562": {"tested_on": "K562", "assay": "Growth inhibition of human K562 cells assessed as cell growth at 10 '-5 M after 48 hrs by sulforhodamine B assay", "settings": "K562, 48 h, read-out: Activity"}, "MDA-MB-468": {"tested_on": "MDA-MB-468", "assay": "Growth inhibition of human MDA-MB-468 cells assessed as cell growth at 10 '-6 M after 48 hrs by sulforhodamine B assay", "settings": "MDA-MB-468, 48 h, read-out: Activity"}, "UACC-62": {"tested_on": "UACC-62", "assay": "Growth inhibition of human UACC62 cells assessed as cell growth at 10 '-6 M after 48 hrs by sulforhodamine B assay", "settings": "UACC-62, 48 h, read-out: Activity"}, "ACHN": {"tested_on": "ACHN", "assay": "Growth inhibition of human ACHN cells assessed as growth inhibition at 10 uM after 48 hrs by sulforhodamine B assay", "settings": "read-out: GI", "in_short": "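Percent growth inhibition from the single 10^-5 M NCI-60 screen, reported as 100 minus growth percent. Growth percent was measured after 48 h drug exposure at 37 °C, 5% CO2, using TCA fixation, SRB staining and absorbance at 515 nm, against untreated controls and time-zero plates.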"}, "SF-295": {"tested_on": "SF-295", "assay": "Growth inhibition of human SF295 cells assessed as growth inhibition at 10 uM after 48 hrs by sulforhodamine B assay", "settings": "SF-295, 48 h, read-out: GI"}, "SR [2]": {"tested_on": "SR", "assay": "Growth inhibition of human SR cells assessed as growth inhibition at 10 uM after 48 hrs by sulforhodamine B assay", "settings": "read-out: GI"}, "HCT-116": {"tested_on": "HCT-116", "assay": "Growth inhibition of human HCT116 cells assessed as cell growth at 10 '-6 M after 48 hrs by sulforhodamine B assay", "settings": "HCT-116, 48 h, read-out: Activity"}, "NCI-H23": {"tested_on": "NCI-H23", "assay": "Growth inhibition of human NCI-H23 cells assessed as cell growth at 10 '-6 M after 48 hrs by sulforhodamine B assay", "settings": "NCI-H23, 48 h, read-out: Activity"}, "A549 [3]": {"tested_on": "A549", "assay": "Growth inhibition of human A549 cells assessed as cell growth at 10 '-6 M after 48 hrs by sulforhodamine B assay", "settings": "A549, 48 h, read-out: Activity", "in_short": "(§1)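 Percent growth at each of the five concentrations of the 48 h continuous-exposure NCI SRB screen. Drug stocks were in DMSO at 400× the top final concentration and diluted in medium with gentamicin. Growth was calculated as [(Ti-Tz)/(C-Tz)]×100 when Ti ≥ Tz, or [(Ti-Tz)/Tz]×100 when Ti < Tz. Tz plates were fixed at drug addition; untreated wells served as control. Absorbance was read at 515 nm.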"}, "SNB-19": {"tested_on": "SNB-19", "assay": "Growth inhibition of human SNB19 cells assessed as cell growth at 10 '-7 M after 48 hrs by sulforhodamine B assay", "settings": "SNB-19, 48 h, read-out: Activity"}, "786-0": {"tested_on": "786-0", "assay": "Growth inhibition of human 786-0 cells assessed as cell growth at 10 '-4 M after 48 hrs by sulforhodamine B assay", "settings": "786-0, 48 h, read-out: Activity", "in_short": "as §1"}, "MDA-MB-231": {"tested_on": "MDA-MB-231", "assay": "Growth inhibition of human MDA-MB-231 cells after 48 hrs by sulforhodamine B assay", "settings": "MDA-MB-231, 48 h", "in_short": "(§2)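 NCI 60-cell-line five-dose screen. Cells were plated at 5,000–40,000/well by doubling time and grown 24 h at 37 °C, 5% CO2. Time-zero plates were TCA-fixed. Drug from DMSO stock was tested at 0.01, 0.1, 1, 10 and 100 µM final for 48 h continuous exposure. Read-out was SRB at 515 nm. GI50 is the concentration giving 50% reduction in net protein increase versus untreated control.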"}, "OVCAR-8": {"tested_on": "OVCAR-8", "assay": "Growth inhibition of human OVCAR8 cells after 48 hrs by sulforhodamine B assay", "settings": "OVCAR-8, 48 h"}, "BT-549": {"tested_on": "BT-549", "assay": "Growth inhibition of human BT549 cells assessed as cell growth at 10 '-5 M after 48 hrs by sulforhodamine B assay", "settings": "BT-549, 48 h, read-out: Activity", "in_short": "as §1"}, "MCF7": {"tested_on": "MCF7", "assay": "Growth inhibition of human MCF7 cells assessed as cell growth at 10 '-5 M after 48 hrs by sulforhodamine B assay", "settings": "MCF7, 48 h, read-out: Activity"}, "UO-31": {"tested_on": "UO-31", "assay": "Growth inhibition of human UO31 cells assessed as cell growth at 10 '-5 M after 48 hrs by sulforhodamine B assay", "settings": "UO-31, 48 h, read-out: Activity"}, "UACC-257": {"tested_on": "UACC-257", "assay": "Growth inhibition of human UACC257 cells after 48 hrs by sulforhodamine B assay", "settings": "UACC-257, 48 h", "in_short": "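NCI 60-cell-line five-dose screen over 0.01, 0.1, 1, 10 and 100 µM, with 48 h continuous exposure at 37 °C and 5% CO2 after 24 h pre-incubation (5,000–40,000 cells/well). Cells were TCA-fixed (10% final for adherent, 16% for suspension), stained with SRB and read at 515 nm. GI50 was solved from [(Ti−Tz)/(C−Tz)]×100 = 50 against time-zero plates.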"}, "SW-620": {"tested_on": "SW-620", "assay": "Growth inhibition of human SW620 cells after 48 hrs by sulforhodamine B assay", "settings": "SW-620, 48 h"}, "HOP-92": {"tested_on": "HOP-92", "assay": "Growth inhibition of human HOP92 cells after 48 hrs by sulforhodamine B assay", "settings": "HOP-92, 48 h", "in_short": "as §2"}, "MOLT-4": {"tested_on": "MOLT-4", "assay": "Growth inhibition of human MOLT4 cells after 48 hrs by sulforhodamine B assay", "settings": "MOLT-4, 48 h", "in_short": "as §2"}, "[4]": {"assay": "Growth inhibition of human HCC2998 cells assessed as cell growth at 10 '-7 M after 48 hrs by sulforhodamine B assay", "settings": "HCC 2998, 48 h, read-out: Activity"}, "[5]": {"assay": "Growth inhibition of human EKVX cells assessed as cell growth at 10 '-7 M after 48 hrs by sulforhodamine B assay", "settings": "read-out: Activity"}, "A549 [6]": {"tested_on": "A549", "assay": "Growth inhibition of human A549 cells assessed as cell growth at 10 '-7 M after 48 hrs by sulforhodamine B assay", "settings": "A549, 48 h, read-out: Activity", "in_short": "as §1"}, "RPMI-8226": {"tested_on": "RPMI-8226", "assay": "Growth inhibition of human RPMI8226 cells assessed as cell growth at 10 '-7 M after 48 hrs by sulforhodamine B assay", "settings": "RPMI-8226, 48 h, read-out: Activity"}, "T47D": {"tested_on": "T47D", "assay": "Growth inhibition of human T47D cells assessed as cell growth at 10 '-8 M after 48 hrs by sulforhodamine B assay", "settings": "read-out: Activity"}, "[7]": {"settings": "read-out: LD50 (the source's name)"}}, "data": [{"compound": "Cc1cc(=O)oc2cc(OCCn3c(C)nn(-c4ccc(Cl)cc4)c3=O)ccc12", "values": [{"measurement": "growth at 10 µM", "setting": "SF-268", "result": 52, "unit": "%"}, {"measurement": "growth at 10 µM", "setting": "HCT-15", "result": 20, "unit": "%"}, {"measurement": "growth at 10 µM", "setting": "SR [1]", "result": -6, "unit": "%"}, {"measurement": "growth at 10 µM", "setting": "K562", "result": 23, "unit": "%"}, {"measurement": "growth at 1 µM", "setting": "MDA-MB-468", "result": 77, "unit": "%"}, {"measurement": "growth at 1 µM", "setting": "UACC-62", "result": 61, "unit": "%"}, {"measurement": "inhibition of growth at 10 µM", "setting": "ACHN", "result": 58.1, "unit": "%"}, {"measurement": "inhibition of growth at 10 µM", "setting": "SF-295", "result": 86, "unit": "%"}, {"measurement": "inhibition of growth at 10 µM", "setting": "SR [2]", "result": 78.8, "unit": "%"}, {"measurement": "growth at 1 µM", "setting": "HCT-116", "result": 86, "unit": "%"}, {"measurement": "growth at 1 µM", "setting": "NCI-H23", "result": 64, "unit": "%"}, {"measurement": "growth at 1 µM", "setting": "A549 [3]", "result": 96, "unit": "%"}, {"measurement": "growth at 0.1 µM", "setting": "SNB-19", "result": 89, "unit": "%"}, {"measurement": "growth at 100 µM", "setting": "786-0", "result": 15, "unit": "%"}, {"measurement": "GI50", "setting": "MDA-MB-231", "result": 4530, "unit": "nM"}, {"measurement": "TGI", "setting": "MDA-MB-231", "result": "> 1000", "unit": "nM"}, {"measurement": "CC50", "setting": "MDA-MB-231; [7]", "result": "> 1000", "unit": "nM"}, {"measurement": "GI50", "setting": "OVCAR-8", "result": 5170, "unit": "nM"}, {"measurement": "TGI", "setting": "OVCAR-8", "result": "> 1000", "unit": "nM"}, {"measurement": "CC50", "setting": "OVCAR-8; [7]", "result": "> 1000", "unit": "nM"}, {"measurement": "growth at 10 µM", "setting": "BT-549", "result": 64, "unit": "%"}, {"measurement": "growth at 10 µM", "setting": "MCF7", "result": 14, "unit": "%"}, {"measurement": "growth at 10 µM", "setting": "UO-31", "result": 51, "unit": "%"}, {"measurement": "TGI", "setting": "UACC-257", "result": "> 1000", "unit": "nM"}, {"measurement": "CC50", "setting": "UACC-257; [7]", "result": "> 1000", "unit": "nM"}, {"measurement": "GI50", "setting": "SW-620", "result": 2200, "unit": "nM"}, {"measurement": "TGI", "setting": "SW-620", "result": "> 1000", "unit": "nM"}, {"measurement": "CC50", "setting": "SW-620; [7]", "result": "> 1000", "unit": "nM"}, {"measurement": "GI50", "setting": "HOP-92", "result": 1610, "unit": "nM"}, {"measurement": "TGI", "setting": "HOP-92", "result": "> 1000", "unit": "nM"}, {"measurement": "CC50", "setting": "HOP-92; [7]", "result": "> 1000", "unit": "nM"}, {"measurement": "GI50", "setting": "MOLT-4", "result": 4710, "unit": "nM"}, {"measurement": "TGI", "setting": "MOLT-4", "result": "> 1000", "unit": "nM"}, {"measurement": "CC50", "setting": "MOLT-4; [7]", "result": "> 1000", "unit": "nM"}, {"measurement": "growth at 0.1 µM", "setting": "[4]", "result": 91, "unit": "%"}, {"measurement": "growth at 0.1 µM", "setting": "[5]", "result": 90, "unit": "%"}, {"measurement": "growth at 0.1 µM", "setting": "A549 [6]", "result": 98, "unit": "%"}, {"measurement": "growth at 0.1 µM", "setting": "RPMI-8226", "result": 97, "unit": "%"}, {"measurement": "growth at 0.01 µM", "setting": "T47D", "result": 98, "unit": "%"}]}]}
